Compounds with a hit are over-represented: about 3.7% of the library has one in this group of screens.
Cl transport mod – modulates chloride dependent transport by human KCC2. KCC2 cells, thallium flux FluoZin-2 fluorescence. B-score of Tl+ flux slope (higher = more flux/activation; lower = inhibition) at 10 µM. hit rate 2.2% among 190,000. AID 1456;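 active means thallium flux slope and its plate-corrected score both differing from the plate sample mean at a set confidence after two filtering rounds, in either direction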;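 further: slope of fluorescence scaled to starting intensity during 10 to 20 s after thallium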
NPY-Y1 antag – blocks the human neuropeptide Y Y1 receptor; inhibition, % at 3.6 µM; AID 1040; hit rate 1% among 200,000; HEK293-CNG Y1 cells, membrane potential fluorescence; NPY at EC95, then isoproterenol; P25929;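 active means inhibition above the campaign mean inhibition of all tested compounds plus 3 SD, cut at about 20% in these data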;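 further: 0% = DMSO wells given NPY plus isoproterenol and 100% = isoproterenol alone without NPY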
Target sequence (P25929 whole entry, looked up): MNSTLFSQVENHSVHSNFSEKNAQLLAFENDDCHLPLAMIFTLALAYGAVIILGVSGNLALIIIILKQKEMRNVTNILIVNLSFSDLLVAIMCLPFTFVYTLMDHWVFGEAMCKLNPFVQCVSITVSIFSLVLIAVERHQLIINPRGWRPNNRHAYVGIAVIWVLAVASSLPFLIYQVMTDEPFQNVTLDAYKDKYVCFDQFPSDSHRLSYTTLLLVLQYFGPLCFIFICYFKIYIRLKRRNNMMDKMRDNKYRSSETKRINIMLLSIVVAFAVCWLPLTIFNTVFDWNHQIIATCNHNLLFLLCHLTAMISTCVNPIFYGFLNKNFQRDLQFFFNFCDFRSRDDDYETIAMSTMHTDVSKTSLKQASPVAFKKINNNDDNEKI
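Assay system: HEK293 cells with Y1 receptor plus CNG channel | Probe or stimulus: NPY (25 nM), isoproterenol (1 µM), Ro 20-1724 (25 µM) | Timing: Compound incubation 1 h at room temperature, readout 45 min post-stimulation | Measured by: Membrane-potential fluorescent dye readout | Benchmarks: High control isoproterenol alone, low control NPY with isoproterenol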
NPY-Y1 PAM-ag – potentiators or agonists of human neuropeptide Y receptor Y1 | P25929 | NPY-Y1 expressing cells, potentiator/agonist activation | activation, % at 3.6 µM | hit rate 0.37% among 220,000; in the data active means activation above about 33%, passing the limit was not always enough;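 further: cells stimulated with NPY at EC10 then isoproterenol at EC100; 0% = low agonist plus stimulus and 100% = saturating agonist plus stimulus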
NPY Y2 blocker – NPY-Y2 (human) receptor antagonism | P49146 | NPY-Y2 expressing cells, antagonist mode | inhibition, % at 2.7 µM | hit rate 0.99% among 140,000;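 further: 0% = vehicle with agonist challenge and 100% = reference antagonist with challenge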
NPY-Y2 PAM-ag – human NPY-Y2 potentiation or agonism, primary screen; activation, % at 3.6 µM; AID 1359; P49146; hit rate 0.45% among 220,000; cells expressing NPY-Y2, potentiator/agonist read-out; in the data active means activation above about 27%;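 further: cells stimulated with NPY near EC25 plus isoproterenol at EC100; 0% = vehicle plus submaximal agonist and 100% = vehicle plus saturating agonist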
Furin inhibitor – blocks human furin protease activity | P09958 | inhibition, % at 20 µM or 30 µM | purified furin, fluorogenic substrate cleavage | hit rate 0.061% among 220,000; in the data active means inhibition above about 25%
NPY1 antag conf – confirmation of human neuropeptide Y receptor Y1 antagonists | shares compounds with NPY-Y1 antag | HEK293-CNG NPY-Y1, membrane potential fluorescence, cAMP; NPY challenge against isoproterenol-raised cAMP | inhibition, % at 3.6 µM | hit rate 21% among 1,200 | AID 1254; in the data active means inhibition above about 20%;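 further: 0% = vehicle with agonist plus stimulus and 100% = stimulus alone without agonist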
NPY2 antag ctr – human NPY-Y2 antagonism in NPY-Y1 counter-screen. shares compounds with NPY-Y1 antag. HEK293 NPY-Y2 CNG membrane potential fluorescence; cells given NPY, then isoproterenol. inhibition, % at 3.6 µM. hit rate 28% among 1,200. AID 1255;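 further: 0% = DMSO with agonist challenge and 100% = reference antagonist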
An asterisk follows results filed as active; nt = not tested or not shown. Unless noted, no stated cut-off is given here; in the data, active means inhibition above about 17%; inactive means the rest.

SMILES | Cl transport mod | NPY-Y1 antag | NPY-Y1 PAM-ag | NPY Y2 blocker | NPY-Y2 PAM-ag | Furin inhibitor | NPY1 antag conf | NPY2 antag ctr
Cc1ccc(/C=N/n2c(-c3ccncc3)n[nH]c2=S)s1 | 0.78 | nt | 26 | nt | 9 | -21 | nt | nt
CCOC(=O)C1(CC2CCCCO2)CCN(Cc2cc(F)ccc2-n2cccn2)CC1 (configuration not stated) | -0.096 | 25* | -2 | nt | -16 | -24 | 18 | 7
Cc1ccc(-n2cccn2)c(CN2CCCC(C(=O)c3ccc4c(c3)OCO4)C2)c1 (configuration not stated) | nt | 28* | -28 | nt | -25 | -27 | 24* | 28*
COC(=O)C1=C(Nc2ccc(C)cc2)C=C(C)C(C(=O)OC)C1c1cccc(OC)c1 (configuration not stated) | -0.66 | 24* | -72 | 10 | -25 | -9 | 11 | 11
CC1(C)C(CSc2nc3ccccc3[nH]2)C1(Cl)Cl (configuration not stated) | -0.098 | 92* | -46 | nt | -82 | -11 | 90* | 110*
CCc1ccccc1NC(=O)/C(=C/c1ccco1)c1ccccc1 | -1.4 | 22* | 6 | 2 | 0 | -11 | 3 | 3
CCOC(=O)C1CCN(C(=O)Nc2cc(Cl)cc(Cl)c2)CC1 | -4.6 | nt | 5 | nt | -30 | -10 | nt | nt
Cc1nn(-c2ccccc2)c2nc(N)c(C#N)c(-c3ccc(F)cc3)c12 | -0.023 | 23* | -29 | 4 | -18 | -30 | 4 | 16
CCCC(=O)Nc1nc(-c2ccccc2)ns1 | -0.34 | -2 | 22 | 2 | -2 | -27 | nt | nt
CC(=O)n1cc([C@@H]2C=C(C(=O)Nc3ccccc3)O[C@H](OCc3ccc(CO)cc3)C2)c2ccccc21 | -1.6 | 34* | -17 | nt | -24 | -16 | 20 | 9
Cc1ccc(CN2C3CCCC2CC(NC(=O)c2ccc(C)cc2)C3)cc1 (configuration not stated) | -0.39 | 3 | -24 | nt | -12 | -13 | nt | nt
Cc1ccc(C(=O)NC(=S)N2CCN(C)CC2)cc1 | 1.8 | -4 | 2 | 2 | 0 | -5 | nt | nt
CCOC(=O)/C=C1\SCC(=O)N1CC(=O)NC(C)c1ccc(F)cc1 (configuration not stated) | -0.051 | 5 | -1 | 4 | -7 | -18 | nt | nt
COc1ccccc1-c1nc(=S)c(C(C)=O)c(C)[nH]1 | 1.2 | nt | 1 | nt | 9 | -15 | nt | nt
CCN1/C(=C/c2sc(-c3ccccc3C)c[n+]2C)Sc2ccccc21 | -1.3 | 40* | -10 | nt | 21 | -21 | 28* | 15
CCN(CC(=O)Nc1ccccc1OC)C(=O)COc1ccc2ccccc2c1 | -3.3 | 24* | -39 | 15 | -16 | -18 | 17 | 7
COC(=O)c1c(-c2c(Cl)cccc2Cl)noc1NC(=O)NN1CCCCC1 | nt | nt | 7 | nt | 10 | -12 | nt | nt
Cc1cc(Cl)c(OCCOCCN2CCCC(C)C2)c(Br)c1 (configuration not stated) | -0.2 | 23* | -23 | nt | -28 | -10 | 5 | 11
CC(C)N1CN(c2ccccc2)C(=S)N(c2ccccc2)C1 | -0.55 | nt | 20 | nt | 20 | -23 | nt | nt
CC(=O)c1c(C)[nH]c(C(=O)OCc2ccc(Br)cc2)c1C | 0.12 | -1 | -15 | nt | -8 | -19 | nt | nt
CC(=O)NCCOc1nc(N2CCCCC2)nc(N2CCCCC2)n1 | -0.62 | -4 | 26 | nt | 10 | -8 | nt | nt
O=C(c1cccc(C(F)(F)F)c1)C1CCCN(Cc2cccn2-c2ccccn2)C1 (configuration not stated) | -0.12 | 59* | -60 | nt | -39 | -10 | 34* | 38*
c1ccc(CN(Cc2cccs2)C(c2cccs2)c2nnnn2C2CCCC2)cc1 (configuration not stated) | 0.85 | 21* | -15 | 16 | -18 | -5 | 17 | 6
Cc1cc(C(=O)CSc2nc3ccccc3c(=O)n2C)c(C)n1CC1CCCO1 (configuration not stated) | -1.1 | 27* | -27 | nt | 14 | -18 | 33* | 12
COc1ccc(OC)c(Nc2cc(-c3ccccc3)nc(N)n2)c1 | 0.15 | 42* | -33 | 7 | -7 | -18 | 2 | 13
SMILES | Cl transport mod | NPY-Y1 antag | NPY-Y1 PAM-ag | NPY Y2 blocker | NPY-Y2 PAM-ag | Furin inhibitor | NPY1 antag conf | NPY2 antag ctr
N#Cc1c(N)nc2c(c1-c1ccc(F)cc1)c(=O)nc1sccn12 | -0.92 | 47* | 2 | nt | 2 | -8 | -1 | 4
COc1ccc(CN2CCC(CO)(CCOc3ccccc3)CC2)c(OC)c1C | nt | 24* | -15 | nt | -22 | -1 | 11 | 17
COc1ccc(N(C)S(=O)(=O)c2cccc(C(=O)NC3CCCCCC3)c2)cc1 | -0.82 | 39* | -13 | nt | -19 | -23 | 10 | 12
CCNc1cc2n(c(=O)n1)CCc1cc(OC)c(OC)cc1-2 | -0.011 | 4 | 12 | 3 | 5 | -242 | nt | nt
O=C(C1CCCN(S(=O)(=O)c2cccc3nonc23)C1)N1CCN(c2ccccc2Cl)CC1 (configuration not stated) | -1.2 | -4 | 22 | -2 | 15 | -25 | nt | nt
COC(=O)c1ccccc1NC(=O)c1cc(OC)cc(OC)c1 | -0.091 | 21* | -28 | 4 | -7 | -22 | 9 | 12
COC(=O)c1ccc(C(=O)OC)c(NC(=S)N2CCCC(C)C2)c1 (configuration not stated) | 0.85 | 4 | 13 | -2 | -6 | -22 | nt | nt
Cc1cc(=O)oc2cc(OCc3nnc(-c4ccccc4Br)o3)ccc12 | -1.1 | 26* | -6 | 13 | -5 | -17 | 4 | 8
O=C(O)c1ccc(S(=O)(=O)c2ccc3c(c2)C(=O)N(NC(=O)c2cccnc2)C3=O)cc1 | 0.64 | nt | -11 | nt | 10 | -9 | nt | nt
CCc1cccc(CC)c1NC(=O)C(NS(=O)(=O)c1cccs1)c1ccccc1 (configuration not stated) | 0.055 | 23* | -41 | 13 | 7 | -7 | 23* | 10
CCCCCCCCCC(=O)N/N=C/c1ccc(C)s1 | 0.37 | 8 | -5 | 7 | -8 | 0 | nt | nt
CC(C)CCOC(=O)C[N+](C)(C)CCOC1CC2CCC1(C)C2(C)C (configuration not stated) | 0.73 | 10 | -41 | nt | -18 | -15 | nt | nt
CCOC(=O)c1c(N2C(=O)Nc3ccccc3N2O)sc2c1CCCC2 | -1.5 | 0 | 18 | 4 | 5 | -1 | nt | nt
CCN(CCCNC(=O)c1cn(CC)c2ccc(S(=O)(=O)N(C)C)cc2c1=O)c1cccc(C)c1 | -1.6 | 35* | -18 | 13 | -18 | -17 | 57* | 72*

Source: PubChem BioAssay (several laboratories)
